Laboratory results published in PubChem BioAssay AID504383 (The Scripps Research Institute Molecular Screening Center, 2011).
Hit rate of the full screen: of about 2,500 compounds, about 1,200 (48%) were called active. The set was probably picked from earlier hits. This is one part of the list. A number with no mark means an inactive call.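 The calls were made as follows: active = mean activation above the low control average plus 3 SD, as set in the primary screen (cut at about 12% in these data); inactive = the rest.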

The compounds below were run against Troponin I, cardiac muscle (Homo sapiens) + Troponin T, cardiac muscle (Homo sapiens) + Troponin C, slow skeletal and cardiac muscles (Homo sapiens) (UniProt P19429+P45379+P63316) (assay: calcium sensitizers of cardiac thin filaments – biochemical, IANBD-TnC fluorescence, triplicate, confirmation (AID 504383;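 also: 0% = DMSO at 0.472 mM calcium and 100% = DMSO at 2.9 mM calcium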)). Conditions: IANBD-labeled cardiac RTF, Ca2+ sensitivity fluorescence; at 7.2 µM; hits give high values; scaled from EC20 to saturating calcium; tested at EC20 calcium, 0.472 mM.
How it was run: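 Assay system: labelled regulated thin filaments / Timing: 15 min at 25 °C / Detection: fluorescence intensity of labelled filaments / Measure: fluorescence gain scaled between EC20 and EC100 calcium controls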

| SMILES | activation |
| --- | --- |
| CCN(CC)c1ccc2cc(S(=O)(=O)c3ccc(C)cc3)c(=O)oc2c1 | 32.5% (active) |
| Cc1ccccc1NC(=S)Nc1ccc(Br)cc1 | 9.23% |
| CCc1ccc(C2C(C#N)=C(N)SC(N)=C2C#N)s1 | 9.19% |
| O=C(N/N=C/c1sc2ccccc2c1O)c1ccccc1 | 66.7% (active) |
| CCCOc1ccc(C2C(C(=O)c3ccc(C)o3)=C(O)C(=O)N2CCCn2ccnc2)cc1 (stereo unspecified) | 64.1% (active) |
| C=C[C@@](C)(O)CC[C@@H]1[C@@]2(C)CCCC(C)(C)[C@@H]2CC[C@@]1(C)O | 6.12% |
| COc1ccc2nc3ccccc3nc2c1NC(=O)c1ccc(Cl)cc1Cl | 6.58% |
| N#C/C(=C\c1ccc(-c2ccc(F)cc2)o1)C(=O)Nc1nc(-c2cccs2)cs1 | 81.8% (active) |
| CCC1Oc2ccc(C)cc2N(CC(=O)NCc2cccs2)C1=O (stereo unspecified) | -5.95% |
| N#C/C(=C/c1ccc(N2CCOCC2)o1)c1nc2ccccc2[nH]1 | 11.4% |
| COc1ccccc1N1CCN(c2ccc([N+](=O)[O-])cc2Cl)CC1 | 90.7% (active) |
| CC(C(=O)NNS(=O)(=O)c1cccc(C(F)(F)F)c1)n1nnc(N2CCOCC2)n1 (stereo unspecified) | 5.72% |
| CCN(CC)c1ccc(/C=C(\C#N)C(=O)NCc2ccccc2)cc1 | 60.6% (active) |
| CCOCCCNC(=S)NCCCNc1nc2c(C)cc(C)cc2cc1C#N | 7.25% |
| Cn1cccc1/C=C1\SC(=S)N(NC(=O)c2ccccc2)C1=O | 54.2% (active) |
| COC(=O)C1CCN(C(=O)CN2C(=O)c3ccccc3S2(=O)=O)CC1 | 2170% (active) |
| O=C(NCc1ccccc1)c1ccc(N2CCC3(CC2)CC(c2ccccc2)=NO3)c([N+](=O)[O-])c1 | 5.88% |
| CN(C)NC(=O)c1ccc([N+](=O)[O-])s1 | 31.3% (active) |
| C=CCOc1ccc(C2C(C(=O)c3cccs3)=C(O)C(=O)N2c2nnc(C)s2)cc1 (stereo unspecified) | 15.5% (active) |
| CCN1CCN(Cc2c(O)ccc3c2O/C(=C\C=C\c2ccccc2)C3=O)CC1 | 65.3% (active) |
| O=C1C(=Cc2ccco2)CCCC1=Cc1ccco1 | 93.5% (active) |
| CCOc1ccc(NC(=O)c2cccc(OC(=S)N3CCOCC3)c2)cc1 | 3.8% |
| CN(C)C(=O)CN1C(=O)C2CCCCN2C(=O)c2ccccc21 (stereo unspecified) | 9.05% |
| COc1ccc(CNC(=O)c2cc3c(s2)CS(=O)C3)cc1 (stereo unspecified) | 6.8% |
| Cc1cccc(-n2c(C)cc(C=C3C(=O)c4ccccc4C3=O)c2C)c1 | 1.06% |
| C/C(=N\NC(=O)c1ccccc1)c1ccc(NC(=O)c2cccs2)cc1 | 3.16% |
